Measured values taken from ChEMBL document CHEMBL5653606 (J Pharmacol Exp Ther, 2011).
Active and inactive are the calls of the source.

Experiments:
[1] = system: Rattus norvegicus; test: Antihyperalgesic activity in CFA induced Sprague-Dawley rat assessed as partial reduction of mechanical allodynia at 3 mg/kg, ip by von frey test; format: functional, organism-based
Outline: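 CFA (150 μl, 1 mg/ml in mineral oil) injected into the plantar hind paw of male Sprague-Dawley rats (200–250 g). On day 5, the CB1 or CB2 antagonist was given at 3 mg/kg i.p. 10 min before testing, alongside a 3 mg/kg p.o. dose of the FAAH inhibitor. Mechanical paw withdrawal thresholds were measured with Von Frey hairs; n = 8 rats/group.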

[2] = system: Mus musculus; test: In vivo inhibition of rhodamine-azide tagged FAAH expressed in mouse liver at 10 mg/kg, ip administered for 2 hrs by CC-ABPP method based in-gel fluorescence scanning analysis; format: functional, organism-based
Outline: (§1)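 Alkyne analog given at 10 mg/kg i.p. to FAAH(+/+) or FAAH(−/−) mice. Animals killed at 2 h. Brain or liver proteomes click-reacted with rhodamine-azide tag, then analyzed by in-gel fluorescence scanning.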

[3] = target: T1, Fatty-acid amide hydrolase 1 (Homo sapiens) (UniProt O00519); test: Inhibition of FAAH (unknown origin) assessed as kinact/Ki ratio in presence of glutamate dehydrogenase by 384-well format microplate reader assay
T1 sequence (whole entry): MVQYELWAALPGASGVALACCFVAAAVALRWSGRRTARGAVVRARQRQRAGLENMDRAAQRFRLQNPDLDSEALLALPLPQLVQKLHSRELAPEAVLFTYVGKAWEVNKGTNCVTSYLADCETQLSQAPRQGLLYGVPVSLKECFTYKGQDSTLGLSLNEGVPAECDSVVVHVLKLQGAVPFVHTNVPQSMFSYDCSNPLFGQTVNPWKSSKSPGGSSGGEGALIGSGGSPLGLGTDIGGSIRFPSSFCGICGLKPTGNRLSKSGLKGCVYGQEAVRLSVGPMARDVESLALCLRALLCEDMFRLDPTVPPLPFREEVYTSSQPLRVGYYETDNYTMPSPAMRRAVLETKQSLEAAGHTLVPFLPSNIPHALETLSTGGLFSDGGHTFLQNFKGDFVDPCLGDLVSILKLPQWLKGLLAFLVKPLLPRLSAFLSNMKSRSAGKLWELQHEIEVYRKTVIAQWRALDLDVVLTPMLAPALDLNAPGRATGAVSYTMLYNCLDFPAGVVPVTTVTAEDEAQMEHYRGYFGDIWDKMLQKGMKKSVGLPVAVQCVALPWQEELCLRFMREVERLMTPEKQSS

[4] = system: Mus musculus; test: In vivo inhibition of rhodamine-azide tagged FAAH expressed in mouse brain at 10 mg/kg, ip administered for 2 hrs by CC-ABPP method based in-gel fluorescence scanning analysis; format: functional, organism-based; outline: as §1
[5] = target: T2, Fatty-acid amide hydrolase 1 (Rattus norvegicus) (UniProt P97612); test: Inhibition of rat FAAH assessed as kinact/Ki ratio in presence of glutamate dehydrogenase by 384-well format microplate reader assay
T2 sequence (whole entry): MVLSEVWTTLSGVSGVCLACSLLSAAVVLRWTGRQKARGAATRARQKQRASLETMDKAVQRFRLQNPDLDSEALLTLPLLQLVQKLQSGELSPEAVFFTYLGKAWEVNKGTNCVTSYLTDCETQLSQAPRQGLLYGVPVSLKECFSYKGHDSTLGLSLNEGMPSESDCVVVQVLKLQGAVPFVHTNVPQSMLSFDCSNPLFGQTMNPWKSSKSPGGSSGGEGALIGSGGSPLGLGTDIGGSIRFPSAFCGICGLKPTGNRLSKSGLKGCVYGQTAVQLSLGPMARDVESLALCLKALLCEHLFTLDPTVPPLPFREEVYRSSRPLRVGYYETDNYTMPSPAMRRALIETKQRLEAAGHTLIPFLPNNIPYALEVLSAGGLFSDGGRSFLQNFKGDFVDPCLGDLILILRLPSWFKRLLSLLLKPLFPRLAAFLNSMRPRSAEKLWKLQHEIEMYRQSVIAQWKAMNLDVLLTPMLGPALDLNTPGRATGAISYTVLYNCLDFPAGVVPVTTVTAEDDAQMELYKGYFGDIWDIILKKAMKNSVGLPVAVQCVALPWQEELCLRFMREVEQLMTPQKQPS
Outline: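 Purified recombinant FAAH (>95% pure), human or rat. Glutamate dehydrogenase-coupled assay in 384-well format, 50 μl final volume. NAD⁺ formed from ammonia released by oleamide hydrolysis, followed at 340 nm.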

[6] = system: Rattus norvegicus; test: Antihyperalgesic activity in MIA induced Sprague-Dawley rat assessed as effect on pain behaviour in contralateral knee joint at 0.3 to 3 mg/kg, po administered once daily for 3 consecutive days; format: functional, organism-based; settings: dose 0.3-3 mg/kg, time 3.0 day
Outline: (§2)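 Male Sprague-Dawley rats (220–270 g), isoflurane-anesthetized, given 2 mg MIA in 0.9% saline (50 μl) intra-articular into the knee. From day 14, oral dosing at 10 ml/kg once daily for 3 days in 4% 2-hydroxypropyl-β-cyclodextrin/1% ethanol in 0.01 M HCl. Celecoxib 30 mg/kg in 0.5% methylcellulose twice daily. Joint compression threshold by digital Randall-Selitto at 2 and 4 h postdose on days 1 and 3; n = 10/group.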

[7] = system: Rattus norvegicus; test: Antihyperalgesic activity in MIA induced Sprague-Dawley rat assessed as increased joint compression thresholds at 30 mg/kg, po administered twice daily for 3 consecutive days measured after 2 to 4 hrs; format: functional, organism-based; settings: time 3.0 day; outline: as §2
[8] = system: Mus musculus; test: Antinociceptive activity in C57BL6/J mouse assessed as reduction in locomotive activity at 10 mg/kg, ip administered for 30 mins; format: functional, organism-based
Outline: (§3)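 Tetrad test in male C57BL6/J mice (7 weeks old; n = 8/group). Dosed i.p. at 10 ml/kg in 18:1:1 saline/Emulphor/ethanol, with a vehicle control group. Locomotive activity, thermal nociception (tail-immersion latency), catalepsy (60 s) and body temperature were assessed 30 min postdosing.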

[9] = system: Mus musculus; test: Antinociceptive activity in C57BL6/J mouse assessed as increase in body temperature at 10 mg/kg, ip administered for 30 mins; format: functional, organism-based; outline: as §3
[10] = system: Mus musculus; test: Antinociceptive activity in C57BL6/J mouse assessed as increase in tail-immersion latency at 10 mg/kg, ip administered for 30 mins; format: functional, organism-based; outline: as §3
[11] = system: Mus musculus; test: Antinociceptive activity in C57BL6/J mouse assessed as increase in catalepsy at 10 mg/kg, ip administered for 30 mins; format: functional, organism-based; outline: as §3
[12] = target: T2, Fatty-acid amide hydrolase 1 (Rattus norvegicus); settings: Sprague-Dawley, dose 10.0 mg/kg, route po
[13] = target: T2, Fatty-acid amide hydrolase 1 (Rattus norvegicus); settings: Sprague-Dawley, dose 10.0 mg/kg, route po; remark: listed apart in the source
[14] = target: T2, Fatty-acid amide hydrolase 1 (Rattus norvegicus); settings: Sprague-Dawley, dose 10.0 mg/kg, route po; remark: listed apart in the source
[15] = target: T2, Fatty-acid amide hydrolase 1 (Rattus norvegicus); settings: Sprague-Dawley, dose 10.0 mg/kg, route po; remark: listed apart in the source
[16] = target: T2, Fatty-acid amide hydrolase 1 (Rattus norvegicus); settings: Sprague-Dawley, dose 10.0 mg/kg, route po; remark: listed apart in the source
[17] = target: T2, Fatty-acid amide hydrolase 1 (Rattus norvegicus); settings: Sprague-Dawley, dose 10.0 mg/kg, route po; remark: listed apart in the source
[18] = target: T2, Fatty-acid amide hydrolase 1 (Rattus norvegicus); settings: Sprague-Dawley, dose 10.0 mg/kg, route po; remark: listed apart in the source
[19] = target: T1, Fatty-acid amide hydrolase 1 (Homo sapiens); test: Inhibition of FAAH in human brain at 10 uM in presence of FP-rhodamine by competitive activity-based protein profiling method; format: tissue-based
Outline: (§4)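 Competitive ABPP on human and mouse brain, liver and heart proteomes (membrane and soluble fractions), exposed to compound at 10 or 100 μM or to DMSO. Serine hydrolases were then labeled with FP-rhodamine. Gels were read by fluorescence scanning, and loss of band labeling (FAAH or other hydrolases by kDa) was judged.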

[20] = target: T3, Fatty-acid amide hydrolase 1 (Mus musculus) (UniProt O08914); test: Inhibition of FAAH in mouse brain at 10 uM in presence of FP-rhodamine by competitive activity-based protein profiling method; format: tissue-based; outline: as §4
T3 sequence (whole entry): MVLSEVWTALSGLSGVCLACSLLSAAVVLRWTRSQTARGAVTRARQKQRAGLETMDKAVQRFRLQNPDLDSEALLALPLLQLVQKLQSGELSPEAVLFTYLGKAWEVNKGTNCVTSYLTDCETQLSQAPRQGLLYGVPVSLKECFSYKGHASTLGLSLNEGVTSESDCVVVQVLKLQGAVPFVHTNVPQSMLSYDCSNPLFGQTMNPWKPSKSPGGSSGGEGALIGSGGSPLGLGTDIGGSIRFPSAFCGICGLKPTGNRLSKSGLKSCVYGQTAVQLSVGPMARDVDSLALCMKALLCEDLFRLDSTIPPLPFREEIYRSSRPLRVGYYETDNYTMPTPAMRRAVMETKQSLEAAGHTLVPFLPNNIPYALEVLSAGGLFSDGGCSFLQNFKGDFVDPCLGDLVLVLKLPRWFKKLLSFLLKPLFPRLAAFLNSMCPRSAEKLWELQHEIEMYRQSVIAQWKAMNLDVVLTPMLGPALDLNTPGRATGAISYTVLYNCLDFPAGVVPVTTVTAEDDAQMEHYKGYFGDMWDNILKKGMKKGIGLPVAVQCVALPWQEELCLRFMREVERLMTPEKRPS

[21] = target: T1, Fatty-acid amide hydrolase 1 (Homo sapiens); test: Inhibition of human FAAH assessed as kinact/Ki ratio in presence of glutamate dehydrogenase by 384-well format microplate reader assay
Outline: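 Glutamate dehydrogenase-coupled assay in 384-well format, 50 μl final volume. NAD⁺ formed from ammonia released by oleamide hydrolysis, followed at 340 nm.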

[22] = target: T3, Fatty-acid amide hydrolase 1 (Mus musculus); test: Inhibition of FAAH in mouse brain at 100 uM in presence of FP-rhodamine by competitive activity-based protein profiling method; format: tissue-based; outline: as §4
[23] = target: T1, Fatty-acid amide hydrolase 1 (Homo sapiens); test: Inhibition of FAAH in human brain at 100 uM in presence of FP-rhodamine by competitive activity-based protein profiling method; format: tissue-based; outline: as §4
[24] = system: Mus musculus; test: In vivo inhibition of rhodamine-azide tagged FAAH in FAAH knockout mouse liver at 10 mg/kg, ip administered for 2 hrs by CC-ABPP method based in-gel fluorescence scanning analysis; format: functional, organism-based; outline: as §1

Cc1ccc(Cn2nc(C(=O)N[C@@H]3C(C)(C)[C@@H]4CC[C@@]3(C)C4)cc2-c2ccc(Cl)c(C)c2)cc1
Activity [1]: inactive

C#CCCCOc1ccc(Oc2cccc(C=C3CCN(C(=O)Nc4cccnn4)CC3)c2)nc1
inhibition [2]: Active
Ratio [3]: 11900 M⁻¹ s⁻¹
inhibition [4]: Active

O=C(Nc1ccccc1)N1CCC(Cc2cnc3ccccc3c2)CC1
Ratio [5]: 104 M⁻¹ s⁻¹

Cc1ccc(-c2cc(C(F)(F)F)nn2-c2ccc(S(N)(=O)=O)cc2)cc1
Activity [6]: inactive
Activity [7]: Active

Cc1c(C(=O)c2cccc3ccccc23)c2cccc3c2n1[C@H](CN1CCOCC1)CO3
Activity [8]: Toxic
Activity [9]: Toxic
Activity [10]: Toxic
Activity [11]: Toxic

COc1ccc2cc([C@H](C)C(=O)O)ccc2c1
inhibition [12]: inactive
inhibition [13]: inactive
inhibition [14]: inactive
inhibition [15]: inactive
inhibition [16]: inactive
inhibition [17]: inactive
inhibition [18]: inactive

NC(=O)c1cccc(-c2cccc(OC(=O)NC3CCCCC3)c2)c1
inhibition [19]: Active
inhibition [20]: Active
Ratio [21]: 1590 M⁻¹ s⁻¹
inhibition [22]: Active
inhibition [23]: Active

Cc1c(C(=O)NN2CCCCC2)nn(-c2ccc(Cl)cc2Cl)c1-c1ccc(Cl)cc1
Activity [1]: inactive

C#CCCCCCCCCCNC(=O)Oc1cccc(-c2cccc(C(N)=O)c2)c1
inhibition [2]: Active
inhibition [24]: Active
inhibition [4]: Active
